# Test results taken from ChEMBL document CHEMBL5252546, “Salutaxel, a Conjugate of Docetaxel and a Muramyl Dipeptide (MDP) Analogue, Acts as Multifunctional Prodrug That Inhibits Tumor Growth and Metastasis” (J Med Chem, 2018).
# Calls of active or inactive are those of the source. The rule behind the calls is not given here.
# Tests used:
# 4T1 [1] = assay: Antitumor activity against mouse 4T1 cells xenografted with BALB/c mouse assessed as inhibition of tumor growth at 5.7 mg/kg,iv in presence of compound 6 administrated once per week for 4 weeks; type: functional; conditions: 4T1, 672 h
# In short: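 4T1 cells injected into mammary fat pads of BALB/c mice. Dosing iv once per week for 4 weeks, saline vehicle; single-agent arms were given alone or with the peptide component (5b or 6). Endpoints were body weight, tumour volume, tumour weight, lung metastatic nodule count and lung metastasis score. Mean ± SEM, n = 10; ANOVA and Student's t test.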
# [2] = Toxicity in BALB/c mouse xenografted with human MDA-MB-231 cells assessed as side effects at 5.7 mg/kg,iv administrated once per week for 3 weeks; type: organism-based; conditions: in vivo, 504 h
# In short: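 Nude BALB/c nu/nu mice received subcutaneous human tumour cells into the right flank. Dosing started at mean tumour volume of 100–120 mm3, iv once weekly for 3 weeks; the taxane arm was an equimolar control. Body weight and overt side effects were monitored. Mean ± SEM, n = 8.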
# [3] = Drug concentration in plasma of Beagle dog at 1.14 mg/kg,iv measured upto 24 hrs; type: ADME, organism-based, Canis lupus familiaris; conditions: in vivo
# In short: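 Taxane given as a single intravenous dose: 2.28 mg/kg to rats by injection and 1.14 mg/kg to Beagle dogs by infusion. Plasma concentrations were then measured.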
# [4] = Stability in human hepatocyte assessed as compound remaining at 3 uM incubated upto 120 mins; type: ADME, cell-based; conditions: hepatocytes, 2 h
# [5] = Volume of distribution at steady state in rat at 8 mg/kg,iv measured upto 24 hrs; type: ADME, organism-based; conditions: in vivo, read-out: Vdss
# [6] = Drug concentration in plasma of rat assessed as docetaxel concentration at 2 to 8 mg/kg,iv measured upto 24 hrs; type: ADME, organism-based; conditions: in vivo, dose 2-8 mg/kg
# In short: (§1)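 Rats were given a single iv injection at 2, 4 or 8 mg/kg. Plasma parent drug and released docetaxel were followed over time. Cmax, Tmax, AUC, MRT, t1/2, CL and Vss were reported for males, females and all animals combined.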
# [7] = MRT (0 to infinity) in female rat at 2 mg/kg,iv measured upto 24 hrs; type: ADME, organism-based; conditions: in vivo
# [8] = Drug concentration in rat brain assessed as docetaxel concentration at 4 mg/kg,iv measured after 24 hrs; type: ADME, organism-based; conditions: in vivo
# In short: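 Rats received 4 mg/kg iv. Parent drug and released docetaxel were assayed in tissues and plasma from the first sampling at 0.25 h to 24 h. The lower limit of quantitation was 200 ng/g.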
# NCI-H522 = assay: Antiproliferative activity against human NCI-H522 cells assessed inhibition of cell growth incubated for 72 hrs by SRB assay; type: functional, cell-based; conditions: NCI-H522, 72 h
# [9] = Toxicity in BALB/c mouse injected with mouse 4T1 cells assessed as decrease in body weight at 20 mg/kg,iv administrated once per week for 4 weeks; type: organism-based; design: scale not given: the % may be the effect or the level left; conditions: in vivo, 672 h
# [10] = Drug metabolism in mouse hepatocytes assessed as MDA-205 metabolite formation at 20 uM incubated for 180 mins; type: ADME, cell-based, Hepatocyte; conditions: 3 h
# [11] = Drug metabolism in human hepatocytes assessed as docetaxel metabolite formation at 20 uM incubated for 180 mins; type: ADME, cell-based, Hepatocyte; conditions: 3 h
# [12] = Clearance in rat at 8 mg/kg,iv measured upto 24 hrs; type: ADME, organism-based; conditions: in vivo; in short: as §1
# 4T1 [13] = assay: Antitumor activity against mouse 4T1 cells implanted in BALB/c mouse assessed as increase in tumor NOD1 expression level at 5 to 20 mg/kg,iv administrated once per week for 4 weeks by western blot assay; type: functional, organism-based; conditions: dose 5-20 mg/kg
# In short: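 4T1 fat-pad model in BALB/c mice, iv once weekly for 4 weeks; MMP9, MMP2 and NOD1 in spleen, lung and tumour by western blot, β-actin loading control; bands averaged over five mice per group, representative of two independent experiments.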
# BT-474 = assay: Antiproliferative activity against human BT-474 cells assessed inhibition of cell growth incubated for 72 hrs by SRB assay; type: functional, cell-based; conditions: BT-474, 72 h
# [14] = Toxicity in BALB/c mouse xenografted with human MDA-MB-231 cells assessed as body weight loss at 10 mg/kg,iv administrated once per week for 3 weeks; type: organism-based; conditions: in vivo, 504 h
# [15] = Clearance in female rat at 4 mg/kg,iv measured upto 24 hrs; type: ADME, organism-based; conditions: in vivo; in short: as §1
Drug uptake [3],SMILES,inhibition in vivo at 5.7 mg/kg (4T1 [1]),Activity [2],Stability [4],Vd [5],Drug uptake [6],MRT inf [7],Drug uptake [8],IC50 (NCI-H522),Activity [9],Drug metabolism [10],Drug metabolism [11],clearance [12],Activity (4T1 [13]),IC50 (BT-474),Activity [14],clearance [15]
0.8%,CC(=O)O[C@@]12CO[C@@H]1C[C@H](O)[C@@]1(C)C(=O)[C@H](O)C3=C(C)[C@@H](OC(=O)[C@H](O)[C@@H](NC(=O)OC(C)(C)C)c4ccccc4)C[C@@](O)([C@@H](OC(=O)c4ccccc4)[C@H]21)C3(C)C [DOCETAXEL ANHYDROUS],15.4%,Non-Toxic,,,,,,,,,,,,,,
,CC(=O)O[C@@]12CO[C@@H]1C[C@H](O)[C@@]1(C)C(=O)[C@H](O)C3=C(C)[C@@H](OC(=O)[C@H](OC(=O)CCC(=O)NCCCC[C@H](NC(=O)CC[C@@H](NC(=O)[C@H](C)NC(=O)/C=C/c4ccc(F)cc4Cl)C(N)=O)C(=O)O)[C@@H](NC(=O)OC(C)(C)C)c4ccccc4)C[C@@](O)([C@@H](OC(=O)c4ccccc4)[C@H]21)C3(C)C,,,Stable,0.096 L/kg,0.79%,8.64 min,Not Active,0.0163 µM,8%,Metabolite_Detected,Metabolite_Detected,2.97 mL/min/kg,inactive,0.0163 µM,Non-Toxic,5.13 mL/min/kg
